T cell HTS: modulators of CD8 T cell-vesicle binding, primary screen, mouse 2C CD8+ T cells, flow cytometry | response (vesicle binding), % at 7 µM | 330,000 tested, 0.068% active | 2C CD8+ T cell-vesicle binding; active compounds read low;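 active = response, share of CD8 T cells binding vesicles, and their 90th percentile fluorescence all below set limits, cut at about 80% in these data, passing the limit was not always enough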;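 note: values below 100% mean blocked vesicle binding to the CD8+ T cells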
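Assay system – 2C mouse CD8+ T cells · Also added – QL9-loaded Drosophila micro-vesicles · Timing – Cell–vesicle co-incubation 1.5 h at 37 °C, staining 20 min on ice · Signal – flow cytometry of vesicle-bound cells · Measure – percent CD8+ FL2 mean versus row control · Controls – Peptide-free naked vesicles (low) and QL9 vesicles with 0.7% DMSO vehicle (high)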
MPTP block: mitochondrial permeability transition pore inhibitors, primary screen, biochemical, isolated mouse mitochondria, absorbance. Ca2+ swelling absorbance, 30 min. inhibition, % at 10 µM. 360,000 tested, 1.4% active. AID 602449, 2012;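 active = inhibition of 50% or more, scaled per plate between neutral and stimulator controls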
Exocytosis inh: LAMP-1 surface exposure blockers, TALL-104 cells – cell-based, flow cytometry, MLPCN library, primary screen. inhibition, % at 10 µM. 360,000 tested, 0.66% active. TALL-104 LAMP-1 surface exposure; cells stimulated with thapsigargin and PMA. AID 651702, 2012;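 active = inhibition above about 55%, limit read from the data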
rCAG binder: binders of r(CAG) RNA repeats, primary screen, biochemical, fluorescence. r(CAG) RNA repeat, TO-PRO-1 dye displacement fluorescence. inhibition, % at 3 µM. 370,000 tested, 1.3% active. AID 651821, 2012;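 active = inhibition above the plate cutoff, the mean of all test compounds on that plate plus 3 SD, cut at about 35% in these data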;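 note: higher means more dye released from RNA so lower well fluorescence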
Beta2AR agonist: beta2AR agonists driving receptor internalization, primary screen, cell-based, FAP fluorogen, flow cytometry; 340,000 tested, 0.43% active; Beta-2 adrenergic receptor (Homo sapiens), P07550; Am2.2-beta2AR cells; response, % (test concentration not listed);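 active = response above a set limit, near 3 SD of response in nonfluorescent compounds, cut at about 42% in these data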
Target sequence (P07550 whole entry, looked up): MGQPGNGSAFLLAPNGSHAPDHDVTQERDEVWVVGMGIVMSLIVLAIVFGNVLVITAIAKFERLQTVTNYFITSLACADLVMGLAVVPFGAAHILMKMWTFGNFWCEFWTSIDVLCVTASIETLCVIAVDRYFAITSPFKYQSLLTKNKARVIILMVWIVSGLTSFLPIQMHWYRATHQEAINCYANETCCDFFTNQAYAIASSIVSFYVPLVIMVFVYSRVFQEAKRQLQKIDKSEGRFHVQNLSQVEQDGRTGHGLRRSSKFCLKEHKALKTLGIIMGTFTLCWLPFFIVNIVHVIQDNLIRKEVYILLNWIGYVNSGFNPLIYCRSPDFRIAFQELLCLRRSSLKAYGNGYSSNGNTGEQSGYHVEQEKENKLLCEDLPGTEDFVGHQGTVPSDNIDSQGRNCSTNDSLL
V-ATPase pH: regulators of yeast V-ATPase proton pumping, primary screen, pHLuorin cytosolic pH fluorescence; S. cerevisiae; response, % at 10 µM; 350,000 tested, 0.37% active; AID 504577, 2011; in the data active = response mostly above about 7.3%, no sharp cut-off; inactive = mostly below about 5.4%; note: actives read high
B2AR ag CP1: beta2AR agonists via receptor internalization, confirmation, cell-based, FAP fluorogen, flow cytometry, single point, cherry pick 1; shares compounds with Beta2AR agonist; 1,100 tested, 25% active; percent response (surface receptor), % at 10 µM; Am2.2-beta2AR cells, FAP surface receptor; active compounds read low;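 active = surface receptor percent response at or below 58%, roughly 3 SD from nonfluorescent compounds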
B2AR FAP counter: flagged in Am2.2 fluorescence counterscreen for beta-2AR agonists | calls only at 10 µM | 1,100 tested, under 10 active | shares compounds with Beta2AR agonist | Am2.2 cells, FAP fluorogen flow cytometry; active compounds read low;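 active = percent response below a set limit in fluorescence channel 1 and below 50% in channel 8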
Numbers stand for hits; – = inactive; · = not tested or not shown. Shown are actives, neighbours in structure and some others; about 3.8% of the full set was active somewhere.

SMILES	T cell HTS	MPTP block	Exocytosis inh	rCAG binder	Beta2AR agonist	V-ATPase pH	B2AR ag CP1	B2AR FAP counter
Cc1noc(C)c1S(=O)(=O)N1CCCC(C(=O)N2CCC(C)CC2)C1 (stereo not drawn)	–	–	–	–	49.2	–	–	–
Nc1[nH]c2cc(C(F)(F)F)ccc2c1C(=O)N1CCN(CCc2ccccc2)CC1	·	·	·	–	·	·	·	·
CCCN(CCC)C(=O)c1ccc2nc(-c3ccc(OC)c(OC)c3)c(-c3ccc(OC)c(OC)c3)nc2c1	–	–	–	–	43.0	–	–	–
O=C(Nc1ccc(N2CCN(C(=O)c3ccccc3)CC2)c(Cl)c1)c1ccc(Br)o1	–	–	–	–	–	–	·	·
COc1ccc2[nH]c3c(c2c1)CCN[C@]31C(=O)N(Cc2cn(Cc3ccccc3)nn2)c2ccc(F)cc21	·	·	·	–	·	·	·	·
COc1ccc(C(=O)OCCN2CCN(C3CN(Cc4cn(Cc5cccc(C)c5)nn4)S(=O)(=O)C3)CC2)cc1OC (stereo not drawn)	·	·	·	–	·	·	·	·
CSc1ccc(S(=O)(=O)N2CCC(C(=O)NCC3CCCO3)CC2)cc1 (stereo not drawn)	–	–	–	–	155	–	–	–
COc1ccc(C(CCNCc2ccc(OC)c(OC)c2)c2ccc(F)cc2)cc1 (stereo not drawn)	–	–	–	–	–	–	–	–
CNC(=S)N/N=C1\C(=O)c2cccc3cccc1c23	–	–	–	–	–	–	–	–
Cc1cc(C)nc(NS(=O)(=O)c2ccc(NC(=O)COc3ccccc3)cc2)n1	–	–	–	–	118.0	–	–	–
CCN(CC)C(=O)CC[C@H]1CC[C@]2(CCCN(C(=O)c3ccc4ccccc4n3)C2)O1	·	·	·	–	·	·	·	·
CCCC(=O)OC[C@H]1CN([C@H](C)c2ccccc2)S(=O)(=O)c2c(F)cccc2O1	·	·	·	–	·	·	·	·
O=P(c1ccccc1)(c1ccccc1)N(c1ccccc1)c1ccccc1	–	–	–	–	–	–	·	·
COc1ccc(S[C@]2(C(=O)NCC(C)C)CC(=O)N[C@@H]2c2ccc(OC)cc2)cc1	·	·	·	–	·	·	·	·
COc1ccc(N/C=C2\CCc3ccccc3C2=O)cc1	–	–	–	–	–	–	·	·
Oc1ccc(NCc2ccccc2OCc2ccccc2)cc1	–	–	–	–	–	–	–	–
CN(C(=O)c1ccc(NC(=O)Cc2cccc(NC(=O)C3CCN(C(=O)C4CCCC4)CC3)c2)cc1)C1CC1	·	–	–	–	–	–	–	–
CCN(c1ccc2c(c1)OCO2)S(=O)(=O)c1cc(Br)cc2c1N(C(C)=O)CC2	–	–	–	–	80	–	47	–
O=C(CN1CCOCC1)N1CCN(c2nnc(-c3ccccc3)c3ccccc23)CC1	–	–	–	–	69	–	–	–
C[C@H]1COc2cc(Br)ccc2S(=O)(=O)N1Cc1cn(Cc2ccccc2)nn1	·	·	·	–	·	·	·	·
CC1(C(=O)NS(=O)(=O)c2ccccc2Cl)CCN1C(=O)Cc1ccccc1 (stereo not drawn)	·	–	–	–	·	·	·	·
CCCNC(=O)c1ccc2nc(-c3ccccc3)c(-c3ccccc3)nc2c1	–	–	–	–	–	–	·	·
Cc1ccc(C(=O)c2ccccc2C(=O)OCC(=O)N2CCCC2)cc1	–	–	–	–	–	–	–	–
COc1ccc(Cl)cc1C(=O)Nc1cccc(-c2ccc3nncn3n2)c1	–	–	–	–	77.3	–	–	–
Cc1ccc(NC(=O)CSc2ccc3nnc(CCNC(=O)c4ccccc4)n3n2)c(C)c1	–	–	–	–	62	–	–	–
CCOC(=O)c1nnn(CC(=O)Nc2cccc(Cl)c2C)c1C(=O)OCC	–	–	–	–	70.2	–	–	–

Assay outcomes: PubChem, several laboratories
